This is an account of results in ChEMBL document CHEMBL3227936, “Actions of two dopamine derivatives at adreno- and cholinoceptors” (J Med Chem, 1979).

The target in one data set is T1, Acetylcholinesterase (Gallus gallus, UniProt P36196).
T1 sequence (P36196 whole entry): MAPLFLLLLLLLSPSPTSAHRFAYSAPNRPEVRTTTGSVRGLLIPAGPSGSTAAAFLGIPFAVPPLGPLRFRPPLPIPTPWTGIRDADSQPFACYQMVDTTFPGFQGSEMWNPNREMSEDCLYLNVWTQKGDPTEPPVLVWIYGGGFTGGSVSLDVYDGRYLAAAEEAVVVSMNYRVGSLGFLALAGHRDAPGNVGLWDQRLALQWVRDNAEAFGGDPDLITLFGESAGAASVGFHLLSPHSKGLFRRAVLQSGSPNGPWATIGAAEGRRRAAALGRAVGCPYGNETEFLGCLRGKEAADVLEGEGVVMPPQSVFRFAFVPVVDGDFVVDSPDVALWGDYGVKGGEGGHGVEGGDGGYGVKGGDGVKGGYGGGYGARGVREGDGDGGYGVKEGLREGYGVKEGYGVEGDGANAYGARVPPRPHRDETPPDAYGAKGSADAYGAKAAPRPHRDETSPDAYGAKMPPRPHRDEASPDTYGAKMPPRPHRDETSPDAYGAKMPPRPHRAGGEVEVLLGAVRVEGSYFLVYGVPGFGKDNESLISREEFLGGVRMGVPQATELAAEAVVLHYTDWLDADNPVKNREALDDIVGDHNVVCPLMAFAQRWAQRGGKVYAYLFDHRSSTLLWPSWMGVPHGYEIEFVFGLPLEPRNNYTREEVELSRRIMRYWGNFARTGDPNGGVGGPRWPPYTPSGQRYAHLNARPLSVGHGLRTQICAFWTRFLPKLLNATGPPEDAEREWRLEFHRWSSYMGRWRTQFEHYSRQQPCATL
As to the kind of experiment: Inhibition of acetylcholine esterase in chicken biventer cervicis muscle assessed as rate of acetylcholine hydrolysis by Ellman's method. On the set-up: species or system Muscle tissue. Conditions: read-out: I50. The essentials: (§1)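 Chick biventer cervicis muscle homogenates were assayed for cholinesterase with acetylthiocholine as substrate by Ellman's colorimetric method as modified by Gandiha et al. Absorbance change was read at 412 nm. Hydrolysis rates (µmol min^-1 g^-1) were compared with and without drug.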
On the technique in general: DTNB colorimetry detects thiols as they appear.

In data set [1] the test system is Felis catus. As to the kind of experiment: Reduction of mean blood pressure in cat at 0.2 to 3 mg/kg, iv. The class given is functional, organism-based. The essentials:
(§2)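 Adult cats of either sex were anesthetized with α-chloralose 80 mg/kg plus sodium pentobarbitone 6 mg/kg ip, and nearly all were bilaterally vagotomized. Drugs were given iv via a femoral or brachial vein in acid-0.9% saline (pH 4.5). The sciatic nerve was stimulated to evoke soleus contractions, with maximal twitches at 0.1 Hz. Responses were recorded continuously.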

Data set [2] has as its system Felis catus. Nature of the data set: Reduction of heart rate in cat at 0.2 to 3 mg/kg, iv. Type of data set: functional, organism-based. An outline of the steps:
as §2

Data set [3] has as its system Felis catus. As to the kind of experiment: Reduction of mean blood pressure in cat at 0.2 to 3 mg/kg, iv in presence of atropine. The class given is functional, organism-based. The essentials:
(§3)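 Cats were anesthetized with α-chloralose 80 mg/kg plus pentobarbitone 6 mg/kg ip and vagotomized. Drugs were given iv in acid saline pH 4.5. Heart rate and blood pressure responses were recorded before and after atropine 1 mg/kg.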

Data set [4] deals with Felis catus. Nature of the data set: Reduction of heart rate in cat at 0.2 to 3 mg/kg, iv in presence of atropine. The class given is functional, organism-based. An outline of the steps:
as §3

In data set [5] the test system is Felis catus. Nature of the data set: Reduction of mean blood pressure in atropinized-cat at 0.2 to 3 mg/kg, iv in presence of phentolamine. Type of data set: functional, organism-based. An outline of the steps:
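In atropinized cats (atropine 1 mg/kg) under chloralose–pentobarbitone anesthesia, drugs in acid saline pH 4.5 were given iv. Mean blood pressure responses were recorded with phentolamine 2 mg/kg.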

The subject of data set [6] is Felis catus. Nature of the data set: Reduction of twitch tension in soleus muscle of electrically stimulated cat at 0.2 to 3 mg/kg, iv. The class given is functional, organism-based. The essentials:
as §2

Data set [7] has as its system Felis catus. As to the kind of experiment: Reduction of fused incomplete tetanic contraction in soleus muscle of electrically stimulated cat at 0.2 to 3 mg/kg, iv in presence of antagonist propranalol. The class given is functional, organism-based. An outline of the steps:
(§4)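 In chloralose–pentobarbitone anesthetized cats, the sciatic nerve was stimulated to evoke soleus contractions. Drugs were given iv in acid saline pH 4.5, and responses were recorded after propranolol 0.4 mg/kg.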

Data set [8] relates to Felis catus. As to the kind of experiment: Reduction of fused incomplete tetanic contraction in soleus muscle of electrically stimulated cat at 0.2 to 3 mg/kg, iv. Type of data set: functional, organism-based. The essentials: as §2
For data set [9], the system named is Felis catus. Nature of the data set: Reduction of twitch tension in soleus muscle of electrically stimulated cat at 0.2 to 3 mg/kg, iv in presence of antagonist propranolol. The class given is functional, organism-based. An outline of the steps:
as §4

The species named for data set [10] is Gallus gallus. Nature of the data set: Agonist activity at cholinergic receptor in chicken biventer cervicis nerve muscle assessed as blockade of twitch accompanied with contracture at 10 to 200 ug/ml.
The species named for data set [11] is Gallus gallus. Nature of the data set: Agonist activity at cholinergic receptor in chicken biventer cervicis nerve muscle assessed as blockade of twitch response at 10 to 200 ug/ml in presence of choline.
The species entered for data set [12] is Gallus gallus. Nature of the data set: Agonist activity at cholinergic receptor in chicken biventer cervicis nerve muscle assessed as blockade of twitch response at 10 to 200 ug/ml in presence of caffeine.
For data set [13], the species on record is Cavia porcellus. Nature of the data set: Agonist activity at muscarinic acetylcholine receptor in guinea pig ileum smooth muscle assessed as contraction. The class given is tissue-based. The essentials: (§5)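 Guinea pig ileum segments were kept in Tyrode solution at 32 °C and bubbled with air. Isotonic contractions to cholinergic agonists were recorded, and log concentration–effect curves were built. Points are means of at least four experiments.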

The target of data set [14] is T2, Acetylcholinesterase (Gallus gallus) (UniProt P36196).
T2 sequence (whole entry): T1 sequence (P36196 whole entry)
Nature of the data set: Inhibition of acetylcholine esterase in chicken biventer cervicis muscle assessed as rate of acetylcholine hydrolysis at 1.3 X 10^-3 M by Ellman's method. To be noted: Muscle tissue. An outline of the steps: as §1

The species named for data set [15] is Gallus gallus. As to the kind of experiment: Agonist activity at cholinergic receptor in chicken biventer cervicis nerve muscle assessed as blockade of twitch response at 10 to 200 ug/ml in presence of physostigmine.
The species named for data set [16] is Gallus gallus. As to the kind of experiment: Agonist activity at cholinergic receptor in chicken biventer cervicis nerve muscle assessed as blockade of twitch response at 10 to 200 ug/ml in presence of tetanus.
The species entered for data set [17] is Gallus gallus. As to the kind of experiment: Agonist activity at cholinergic receptor isolated from chicken biventer cervicis nerve muscle assessed as >10 ug/ml.
The species entered for data set [18] is Cavia porcellus. Nature of the data set: Agonist activity at muscarinic acetylcholine receptor in guinea pig ileum smooth muscle assessed as contraction measured after compound washout. Type of data set: tissue-based. An outline of the steps:
as §5

Data set [19] is filed under the species Cavia porcellus. As to the kind of experiment: Agonist activity at muscarinic acetylcholine receptor in guinea pig ileum smooth muscle assessed as contraction in presence of atropine. Type of data set: tissue-based. The essentials: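 Guinea pig ileum was kept in Tyrode solution at 32 °C and aerated. Isotonic contractions were recorded, and concentration–effect curves were repeated after atropine 1×10^-8 M. Points are means of at least four experiments.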

Data set [20] deals with Felis catus. As to the kind of experiment: Induction of fasiculated twitches in skeletal muscle of electrically stimulated cat at 0.2 to 3 mg/kg, iv relative to control. The class given is organism-based, Muscle tissue. On the set-up: dose 0.2-3 mg/kg, route intravenous. Conditions: in vivo. The essentials:
as §2

The species named for data set [21] is Gallus gallus. As to the kind of experiment: (§6) Agonist activity at cholinergic receptor in chicken biventer cervicis nerve muscle assessed as twitch augmentation accompanied with contracture at 1 to 10 ug/ml.
Data set [22] is filed under the species Gallus gallus. As to the kind of experiment: Agonist activity at cholinergic receptor isolated from chicken biventer cervicis nerve muscle assessed as >10 ug/ml measured after compound washout.
The species entered for data set [23] is Cavia porcellus. Nature of the data set: Agonist activity at muscarinic acetylcholine receptor in guinea pig ileum smooth muscle assessed as contraction in presence of hexamethonium. Type of data set: tissue-based. An outline of the steps: as §5
The species named for data set [24] is Gallus gallus. The data set is described as §6. This is another data set of the same source.
The species entered for data set [25] is Gallus gallus. As to the kind of experiment: Agonist activity at cholinergic receptor in chicken biventer cervicis nerve muscle assessed as twitch blockade at 1 to 10 ug/ml.
Data set [26] has as its target T2, Acetylcholinesterase (Gallus gallus). As to the kind of experiment: Inhibition of acetylcholine esterase in chicken biventer cervicis muscle assessed as rate of acetylcholine hydrolysis at 37 uM by Ellman's method. Conditions: Muscle tissue. The essentials:
as §1

The structures appear in SMILES notation. Active and inactive are the calls of the source. The calls are words filed in the database; no cut-off is given here.

For `CNC(=O)Oc1ccc2c(c1)[C@]1(C)CCN(C)[C@@H]1N2C` [PHYSOSTIGMINE], the IC50 at Acetylcholinesterase was found to be 0.02 µM.

Consider `CC1NCCc2cc(O)c(O)cc21` (stereo unspecified), for which the Activity entry in the data set with Felis catus [1] was “Dose-dependent effect”; in [14], 7.48 µmol/min/g. Moreover, the outcome in the data set on Felis catus [2], with Felis catus [6], in the data set on Felis catus [8], in the data set filed under Gallus gallus [10], in the data set listed under Gallus gallus [11] and in the data set listed under Gallus gallus [12] was Active. Moreover, the result in the data set filed under Gallus gallus [15] and in the data set listed under Gallus gallus [16] was Active. Also, the outcome with Felis catus [3], in the data set on Felis catus [4], with Felis catus [5], in the data set with Felis catus [7], in the data set on Felis catus [9] and in the data set listed under Cavia porcellus [13] was inactive.

Turning to `C[N+](C)(C)CCOC(N)=O`, the result in the data set filed under Gallus gallus [17] and in the data set filed under Cavia porcellus [13] was Active. Besides, the result in the data set filed under Cavia porcellus [18] and in the data set filed under Cavia porcellus [19] was inactive.

Consider `Br.CC1(C)NCCc2cc(O)c(O)cc21`, for which the Activity result is “Dose-dependent effect” with Felis catus [1], “<= 100%” with Felis catus [20] and 3.55 µmol/min/g in [26]. Also, the result in the data set on Felis catus [3], in the data set with Felis catus [5], in the data set filed under Gallus gallus [22], in the data set filed under Cavia porcellus [18], in the data set listed under Cavia porcellus [19] and in the data set filed under Gallus gallus [25] was inactive. The outcome in the data set filed under Gallus gallus [21], in the data set filed under Gallus gallus [17], in the data set listed under Cavia porcellus [13], in the data set listed under Cavia porcellus [23] and in the data set listed under Gallus gallus [24] was Active. Further, the IC50 at Acetylcholinesterase was 37 µM.
